Reference: ChEMBL document CHEMBL1765053, “Synthetic mimics of antimicrobial peptides from triaryl scaffolds” (J Med Chem, 2011)
Values after ≈ are worked out from the molar mass of the structure shown.

Assays:
Staphylococcus aureus = experiment: Antibacterial activity against Staphylococcus aureus ATCC 27660 after 18 hrs by microbroth dilution method; assay type: functional; details: ATCC 27660, 18 h
How it was run: (§1)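 Hancock modification of CLSI broth microdilution, adjusted to limit compound adsorption to surfaces and precipitation. Bacteria grown overnight in Mueller-Hinton broth at 37 °C. Compounds tested as di-TFA salts or diamine, from DMSO/Hancock solution (0.01% acetic acid, 0.2% BSA) 2-fold stocks diluted 10-fold into culture. Final 100 to 0.05 μg/mL, duplicate. Growth read as OD600 after 18 h at 37 °C. MIC taken as >90% growth inhibition.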

Escherichia coli = experiment: Antibacterial activity against Escherichia coli ATCC 25922 after 18 hrs by microbroth dilution method; assay type: functional; details: ATCC 25922, 18 h; how it was run: as §1
Klebsiella pneumoniae = experiment: Antibacterial activity against Klebsiella pneumoniae ATCC 13883 after 18 hrs by microbroth dilution method; assay type: functional; details: ATCC 13883, 18 h; how it was run: as §1
[1] = Toxicity in human RBC assessed as hemolysis after 1 hr; assay type: cell-based, Erythrocyte; details: human red blood cells (RBC)
How it was run: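 RBCs spun down from human whole blood and diluted in TBS to a 0.22% stock suspension. Serial 1:2 dilutions of compound in water added, highest final 1000 μg/mL. Shaken 1 h at 37 °C, then centrifuged 3000 rpm for 5 min. Supernatant diluted into water and released hemoglobin quantified. HC50 is the lowest concentration lysing 50% of RBCs.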

MIC (Staphylococcus aureus) [µg/mL]	MIC (Escherichia coli) [µg/mL]	MIC (Klebsiella pneumoniae) [µg/mL]	Compound	HC50 at 1 h [1] [µg/mL]
12.5	50	100	CC(C)(C)c1ccc(NC(=O)CCN)c(-c2ccc(-c3cc(C(C)(C)C)ccc3NC(=O)CCN)nn2)c1.O=C(O)C(F)(F)F.O=C(O)C(F)(F)F	82.5
12.5	12.5	25	CC(C)(C)c1ccc(NC(=O)CCN)c(-c2ccc(-c3cc(C(C)(C)C)ccc3NC(=O)CCN)nc2)c1.O=C(O)C(F)(F)F.O=C(O)C(F)(F)F	39
3.13	6.25	12.5	CC(C)(C)c1ccc(NC(=O)CCN)c(-c2ccc(-c3cc(C(C)(C)C)ccc3NC(=O)CCN)cc2)c1.O=C(O)C(F)(F)F.O=C(O)C(F)(F)F	6.46
25	50	50	NCCC(=O)Nc1ccc(C(F)(F)F)cc1-c1ccc(-c2cc(C(F)(F)F)ccc2NC(=O)CCN)nn1.O=C(O)C(F)(F)F.O=C(O)C(F)(F)F	191
25	50	> 100	NCCC(=O)Nc1ccc(C(F)(F)F)cc1-c1ccc(-c2cc(C(F)(F)F)ccc2NC(=O)CCN)nc1.O=C(O)C(F)(F)F.O=C(O)C(F)(F)F	356
50	50	> 50	NCCC(=O)Nc1ccccc1-c1ccc(-c2ccccc2NC(=O)CCN)nn1.O=C(O)C(F)(F)F.O=C(O)C(F)(F)F	> 1000
3.13	12.5	25	NCCC(=O)Nc1ccc(C(F)(F)F)cc1-c1ccc(-c2cc(C(F)(F)F)ccc2NC(=O)CCN)cc1.O=C(O)C(F)(F)F.O=C(O)C(F)(F)F	36.5
12.5 (≈ 21.8 µM)	25 (≈ 43.6 µM)	25 (≈ 43.6 µM)	CC(C)(C)c1ccc(NC(=O)CCCCN)c(-c2ccc(-c3cc(C(C)(C)C)ccc3NC(=O)CCCCN)nn2)c1	
3.13	6.25	12.5	CC(C)(C)c1ccc(NC(=O)CCCCN)c(-c2ccc(-c3cc(C(C)(C)C)ccc3NC(=O)CCCCN)cc2)c1.O=C(O)C(F)(F)F.O=C(O)C(F)(F)F	34.5
0.78	6.25	12.5	CC(C)(C)c1ccc(NC(=O)CCCCNC(=N)N)c(-c2ccc(-c3cc(C(C)(C)C)ccc3NC(=O)CCCCNC(=N)N)cc2)c1.O=C(O)C(F)(F)F.O=C(O)C(F)(F)F	12.8
8	16		H-GIGKFLKKAKKFGKAFVKILKK-NH2 [PEXIGANAN]	120
